Where a SMILES comes first, the peptide text is derived from it.
Experiments:
rats [1] = experiment: 90-day twice-weekly IV repeated-dose study in rats; format: in vivo, rat; settings: up to 300 mg/kg (highest evaluated)
[2] = Phase I safety and pharmacokinetics study in normal human volunteers; format: in vivo; settings: for t1/2 initial / AUC(0-inf) / Cmax / clearance: plasma; for t1/2 initial: normal human volunteers, Mean ± SEM, n = 4; for Vd / AUC(0-inf) / Cmax / clearance: human, iv; for Vd: in vivo
In short: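 Normal volunteers received a single IV dose via the antecubital vein, over a dose range of 0.5–25 mg/kg. Plasma Cmax and AUC were determined, with n = 4 subjects per dose, reported as Mean ± SEM.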

[3] = test system: conscious instrumented dogs; experiment: Cardiovascular safety in conscious instrumented dogs; format: in vivo, dog; settings: single IV bolus doses up to 500 mg/kg
[4] = test system: subjects with major depressive disorder; experiment: Phase IIa safety; format: in vivo, human
In short: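 Randomized, double-blind, placebo-controlled, parallel-group trial at 12 US centres (116 adults). Subjects had MDD by SCID and <25% response (ATRQ) to antidepressants in the current episode, followed by a 14-day antidepressant washout. Each received a single IV infusion over 3–15 min of normal saline or 1, 5, 10 or 30 mg/kg test compound. Subjects stayed ≥24 h in unit, with continuous ECG and pulse oximetry to 4 h, then follow-up visits.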

dogs [5] = experiment: 90-day twice-weekly IV repeated-dose study in dogs; format: in vivo, dog; settings: up to 200 mg/kg (highest evaluated)
male or female rats = experiment: Behavioral safety; format: in vivo, rat
mouse lymphoma = experiment: Mouse lymphoma assay; format: cell-based
rats [6] = experiment: Pentylenetetrazole convulsant activity; format: in vivo, rat; settings: single dose 500 mg/kg IV, 60 min following pentylenetetrazole administration
rats [7] = experiment: Single-dose IV toxicology study in rats; format: in vivo, rat
In short: (§1)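 Single IV doses up to 1000 mg/kg were given to rats and dogs. End-points were clinical observations, body weight, clinical chemistry, hematology, urinalysis, and gross and microscopic pathology.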

[8] = Plasma pharmacokinetics in rats; format: in vivo, rat
[9] = Plasma pharmacokinetics in dogs; format: in vivo, dog
[10] = test system: dog-isolated Purkinje fibers; experiment: Electrophysiology in dog-isolated Purkinje fibers; format: cell-based; settings: concentrations up to 1 mM, the highest evaluated
[11] = Compatibility with human blood, serum and plasma in vitro; settings: concentrations up to 3 mg/ml in vitro
hERG channel = hERG channel (Homo sapiens, UniProt Q12809); experiment: hERG assay; format: cell-based; settings: concentrations up to 5 mM
conscious rats = experiment: Respiratory safety, plethysmography in conscious rats; format: in vivo, rat; settings: single IV bolus dose up to 415 mg/kg, the highest dose evaluated
dogs [12] = experiment: Single-dose IV toxicology study in dogs; format: in vivo, dog
In short: as §1

mouse = experiment: Mouse micronucleus assay; settings: in vivo
[13] = twice-weekly dosing for 3 months

Sequence of hERG channel (Q12809 whole entry): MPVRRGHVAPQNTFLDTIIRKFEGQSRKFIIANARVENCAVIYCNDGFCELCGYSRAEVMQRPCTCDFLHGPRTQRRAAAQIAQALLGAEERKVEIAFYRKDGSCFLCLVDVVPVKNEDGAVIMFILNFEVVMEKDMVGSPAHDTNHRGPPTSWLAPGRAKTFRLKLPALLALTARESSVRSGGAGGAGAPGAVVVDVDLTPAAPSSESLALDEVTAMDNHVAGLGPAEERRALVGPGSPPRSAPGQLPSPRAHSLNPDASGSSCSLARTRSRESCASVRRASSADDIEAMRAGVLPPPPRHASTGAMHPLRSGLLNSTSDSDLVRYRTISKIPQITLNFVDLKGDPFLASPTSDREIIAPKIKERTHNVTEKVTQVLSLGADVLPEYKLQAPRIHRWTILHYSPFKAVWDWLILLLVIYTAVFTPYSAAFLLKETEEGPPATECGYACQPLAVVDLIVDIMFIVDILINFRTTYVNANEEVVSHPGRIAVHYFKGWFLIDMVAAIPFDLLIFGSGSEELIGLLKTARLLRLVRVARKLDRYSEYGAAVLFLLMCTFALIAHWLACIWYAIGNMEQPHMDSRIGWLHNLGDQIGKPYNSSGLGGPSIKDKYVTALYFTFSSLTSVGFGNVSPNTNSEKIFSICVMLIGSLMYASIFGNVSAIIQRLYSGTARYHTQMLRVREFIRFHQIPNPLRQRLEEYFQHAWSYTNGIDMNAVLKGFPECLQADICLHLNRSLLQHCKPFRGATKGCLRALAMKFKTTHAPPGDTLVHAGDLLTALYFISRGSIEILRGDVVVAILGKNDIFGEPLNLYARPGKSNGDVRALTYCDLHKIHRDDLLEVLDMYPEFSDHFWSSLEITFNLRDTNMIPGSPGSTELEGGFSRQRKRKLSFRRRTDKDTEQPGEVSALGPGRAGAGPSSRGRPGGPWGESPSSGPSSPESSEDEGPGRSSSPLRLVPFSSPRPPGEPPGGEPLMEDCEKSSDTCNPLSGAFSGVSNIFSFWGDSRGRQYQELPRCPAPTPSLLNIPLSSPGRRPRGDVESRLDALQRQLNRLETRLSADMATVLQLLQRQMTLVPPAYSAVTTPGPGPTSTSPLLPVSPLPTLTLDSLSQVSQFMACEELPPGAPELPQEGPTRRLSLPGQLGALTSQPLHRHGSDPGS

C[C@@H](O)[C@H](N)C(=O)N1CCC[C@H]1C(=O)N1CCC[C@H]1C(=O)N[C@H](C(N)=O)[C@@H](C)O [GLYX-13] (H-TPPT-NH2)
tolerability, repeated dose (rats [1]): well tolerated | t1/2 initial ([2]; 1 mg/kg IV): 4.7 ± 0.5 min | t1/2 initial ([2]; 5 mg/kg IV): 7.4 ± 0.9 min | t1/2 initial ([2]; 10 mg/kg IV): 9.0 ± 0.6 min | t1/2 initial ([2]; 20 mg/kg IV): 14.0 ± 2.1 min | increase of Cmax with dose ([2]; dose range 0.5 – 10 mg/kg IV): supralinearly | increase of AUC with dose ([2]; dose range 0.5 – 25 mg/kg IV): supralinearly | increase of Cmax with dose ([2]; dose range 10–25 mg/kg IV): linearly | Vd ([2]; 1 mg/kg): 0.17 ± 0.03 L/kg | Vd ([2]; 5 mg/kg): 0.31 ± 0.14 L/kg | Vd ([2]; 10 mg/kg): 0.12 ± 0.01 L/kg | Vd ([2]; 20 mg/kg): 0.1 ± 0.03 L/kg | AUC(0-inf) ([2]; 1 mg/kg): 533 ng·h/mL | Cmax ([2]; 1 mg/kg): 5.2 ± 0.9 µg/mL | clearance ([2]; 1 mg/kg): 33.7 mL/min/kg | AUC(0-inf) ([2]; 5 mg/kg): 4800 ng·h/mL | Cmax ([2]; 5 mg/kg): 26 ± 11 µg/mL | clearance ([2]; 5 mg/kg): 34.8 mL/min/kg | AUC(0-inf) ([2]; 10 mg/kg): 19400 ng·h/mL | Cmax ([2]; 10 mg/kg): 100 ± 21 µg/mL | clearance ([2]; 10 mg/kg): 9 mL/min/kg | AUC(0-inf) ([2]; 20 mg/kg): 67200 ng·h/mL | Cmax ([2]; 20 mg/kg): 182 ± 56 µg/mL | clearance ([2]; 20 mg/kg): 5 mL/min/kg | Ames mutagenesis (Ames mutagenesis assay): inactive | heart rate, blood pressure, ECG parameters [3]: nor did GLYX-13 administered at single IV bolus doses up to 500 mg/kg affect heart rate, blood pressure, or any ECG parameter | suicidality (Columbia-Suicide Severity Rating Scale) ([4]; 14- or 28-day course of observation following dosing): did not cause any increase in suicidality | BPRS+ score (psychotomimetic effects) ([4]; any time following dosing): did not increase BPRS+ score | treatment-related serious adverse events ([4]; single IV dose 1, 5, 10 or 30 mg/kg): No treatment-related serious adverse events | tolerability, repeated dose (dogs [5]): well tolerated | hyperlocomotion (signal for psychotomimetic effects) (male or female rats; any dose evaluated): did not induce hyperlocomotion | adverse behavioral responses (male or female rats; single doses up to 500 mg/kg IV, the highest dose evaluated, male or female rats): No adverse behavioral responses | motor coordination (male or female rats; up to 500 mg/kg IV, male or female rats): did not affect motor coordination | mouse lymphoma assay (mouse lymphoma): inactive | convulsant activity (rats [6]): did not affect convulsant activity | tolerability, single doses (rats [7]; doses up to 500 mg/kg IV): well tolerated | toxicology findings, single dose (rats [7]; doses up to 1000 mg/kg IV): No observational, body weight, clinical chemistry, hematology, urinalysis, or gross or microscopic pathological signals were observed | plasma half-life ([8]; 30 – 300 mg/kg IV): 2 to 3 min | half-life after repeated dosing [8, 13]: retained its short half-life | plasma half-life ([9]; 20 – 200 mg/kg IV): 5 to 8 min | half-life after repeated dosing [9, 13]: retained its short half-life | electrophysiological parameters in Purkinje fibers [10]: did not significantly alter any of the electrophysiological parameters | compatibility with human blood, serum, and plasma [11]: completely compatible | current through the hERG channel (hERG channel): did not affect current through the hERG channel | respiratory parameters (conscious rats): nor did GLYX-13 affect any respiratory parameter | tolerability, single doses (dogs [12]; doses up to 500 mg/kg IV): well tolerated | toxicology findings, single dose (dogs [12]; doses up to 1000 mg/kg IV): No observational, body weight, clinical chemistry, hematology, urinalysis, or gross or microscopic pathological signals were observed | mouse micronucleus assay (mouse): inactive

Source: article PMC4721220 (Expert opinion on investigational drugs, 2013)
